Experimental data as given in PubChem BioAssay.
Unmarked numbers belong to inactive results. Records with an inconclusive call do not appear. The source made the active and inactive calls.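 The calls were made as follows, unless noted: active = viability increase at or above a cutoff of the median across tested compounds plus 3 SD (cut at about 8.5% in these data, passing the limit was not always enough); inconclusive = some gains above the cutoff, reason not given; inactive = the rest.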

Experiments:
[1] = S. cerevisiae growth inhibition in permissive medium (OD615), pilot counter-assay for S. cerevisiae lifespan shortening project, permissive growth control (AID 705;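 active = growth inhibition above 25% in both replicates, a cutoff set 3 SD above the mean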); settings: OD615, 24 h, at 10 µM, hits give high values
Outline: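 Material: engineered DeaD yeast; compound dosing: one dose 10 µM, DMSO 0.25% final; measure: yeast growth inhibition indicated by reduced 24 h OD615; detection: OD615 turbidity read; incubation: cells pre-grown 4 h, then 24 h compound exposure, 30 °C humidified; medium: permissive synthetic complete medium with raffinose and galactose carbon sources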

[2] = S. cerevisiae growth inhibition in restrictive medium, OD615, pilot screen, restrictive growth control, yeast lifespan reduction project (AID 706;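 active = growth inhibition above a set limit, 3 SD over mean compound inhibition, in both replicates, cut at about 43% in these data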;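 also: modified DeaD lifespan yeast strain shifted to restrictive glucose medium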); settings: OD615, 48 h, at 10 µM, hits give high values
Outline: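 material = engineered S. cerevisiae DeaD strain | medium = glucose-based CSMM-D restrictive medium | times = 4 h pre-incubation, 48 h exposure at 30 °C | technique = OD615 absorbance reading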

[3] = doxorubicin toxicity protection in MRP-1 cells – H69AR cells, CellTiter-Glo, duplicate, MRP-1 activator project, pilot screen (AID 807); settings: H69AR viability with doxorubicin, CellTiter-Glo luminescence; at 10 µM; hits give high values;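 also: compound pretreatment 18-22 h then 72 h combined with doxorubicin; 0% = doxorubicin alone and 100% = vehicle without doxorubicin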
[4] = viability of HCT116 without oncogenic beta-catenin – human colon tumor cells, pilot screen (AID 823;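 active = cell viability at or below a set limit in both duplicate runs, the limit being the all-compound median minus 4 SD, cut at about 23% in these data, passing the limit was not always enough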;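 also: 0% = wells killed by 20 µM Hyamine and 100% = untreated DMSO cell wells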); settings: HCT116 beta-catenin knockout viability, CellTiter-Glo, 60 h; at 10 µM; hits give low values
[5] = viability of PTEN-null HCT116 cells – cell-based, HCT116 clonal line, CellTiter-Glo, pilot screen (AID 824;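 active = viability at or below 27.92% in each of two runs, the all-compound median minus 4 SD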;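 also: 0% = 20 µM Hyamine control and 100% = vehicle cell control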); settings: HCT116 PTEN-deleted viability, 60 h, at 10 µM, hits give low values
[6] = RAM pathway blockade in budding yeast – dse1pr::URA3 reporter, 5-FOA selection, pilot screen (AID 869;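 active = inhibition over a set limit, the all-compound mean plus 3 SD, in both replicate runs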;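 also: 0% = DMSO wells with no growth and 100% = 10 µM 1-NA-PP1 with full growth; RAM network block rescues cells from 5-FOA so hits raise OD615 growth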); settings: S. cerevisiae dse1pr::URA3 5-FOA growth, OD615, 2 d; at 10 µM; hits give high values; strain carries analog-sensitive mutant Cbk1 kinase
[7] = RAM signaling pathway blockade in yeast – S. cerevisiae, Pdr1DBD-CYC8 efflux-inhibited sensitized strain, primary screen (AID 1298;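 active = RAM network inhibition above 8.4% in each of two replicates, 3 SD over the compound average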;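 also: 0% = DMSO untreated cells without growth and 100% = 10 µM 1-NA-PP1 full growth; higher means more yeast growth rescued from 5-FOA killing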); settings: S. cerevisiae cbk1-as DSE1-URA3 strain, 5-FOA growth OD615, 2 d; at 50 µM; hits give high values

SMILES | growth inhibition [1] [%] | growth inhibition [2] [%] | viability increase [3] [%] | viability [4] [%] | viability [5] | inhibition [6] [%] | RAM network inhibition [7] [%]
CCCCn1ccc(=O)c2c(C(F)(F)F)nccc21 | -6.65 | -11.4 | -3.12 | 87.8 | 84.4% | 1.19 | -0.41
Cc1cccn2c(=O)c3cc(C(=O)NC4CCS(=O)(=O)C4)sc3nc12 (configuration not stated) | -6 | 1.39 | -2.99 | 101 | 97.2% | 2.06 | 0.09
COc1cc(NC(=O)CCCC(=O)OCC(F)(F)C(F)F)nc(OC)n1 | -5.42 | -21.7 | -0.22 | 102 | 98.9% | 1.37 | 0.92
Cc1ccc(C(=O)c2cc3c(cc2N)OCCO3)cc1 | -11.6 | -21.8 | -3.61 | 91.2 | 89.2% | 0.27 | 3.36
COc1ccc(Cl)cc1N(CC(=O)Nc1ccc2c(c1)OCCO2)S(C)(=O)=O | -2.33 | 0.055 | -2.78 | 92.7 | 89.4% | 3.33 | 2.8
Cc1c(C#N)c2ccccc2n1CC(=O)NCCc1c[nH]c2ccccc12 | -12.2 | 5.17 | -6.08 | 52.7 | 64.3% | 3.73 | 8.41
Cc1ccc(Cl)cc1NC(=O)Cn1cc2c(n1)CCCC2 | -3.65 | 8.66 | -2.72 | 110 | 97% | -0.18 | 0.23
O=C(COC(=O)c1ccc(Br)c(S(=O)(=O)N2CCOCC2)c1)NCC1CCCO1 (configuration not stated) | -1.59 | -5.15 | -2.27 | 100 | 101% | 3.08 | 4.66
COc1ccc(-c2nnc(SCC(=O)NC3CCCCC3)o2)cc1OC | -3.22 | 1.43 | -2.07 | 98.5 | 98.4% | 1.34 | 2.65
COc1c(C)cccc1C(=O)Nc1cc(-c2nn3c(C)nnc3s2)ccc1C | 13.5 | 37 | -5.61 | 73.9 | 64.2% | 2.07 | 7.01
CCOc1ccc(N(CC(=O)NCc2ccc(F)cc2)S(=O)(=O)c2c(C)noc2C)cc1 | -15.6 | -8.36 | -1.36 | 99.3 | 92.8% | 2.25 | 2.84
O=C(NCCCNC(=O)c1cccs1)c1cccs1 | 3.77 | -0.395 | 0 | 96.6 | 108% | 1.09 | 5.26
CCN(CC)Cc1c(O)ccc2c(-c3ccccc3)cc(=O)oc12 | -5.29 | -1.64 | -1.73 | 94.3 | 94.7% | 1.23 | 1.08
CCOC(=O)CSC1=C(C#N)C(c2ccccc2OC)CC(=O)N1 (configuration not stated) | -14 | -1.51 | -6.53 | 27.5 | 27.4% (active) | 0.27 | -0.77
COc1cccc(-n2c(Cc3cc(=O)[nH]c(=O)[nH]3)nnc2SCc2cccnc2)c1 | -7.23 | -2.88 | 0.52 | 106 | 102% | 0 | 0.9
Cc1cc(Nc2cccc(F)c2)n2nc(C)nc2n1 | -13.6 | -7.6 | -2.42 | 101 | 94.4% | 1.08 | 5.28
O=C1NC(c2ccco2)Nc2sc3c(c21)CCN(Cc1ccccc1)C3 (configuration not stated) | 4.68 | 17.8 | -3.01 | 103 | 94% | 1.84 | 3.69
COc1cccc(C2CC(c3ccccc3C)n3nc(N)nc3N2)c1 (configuration not stated) | -7.81 | 7.97 | -2.32 | 107 | 86.5% | 0.35 | 8.21

SMILES | growth inhibition [1] [%] | growth inhibition [2] [%] | viability increase [3] [%] | viability [4] [%] | viability [5] | inhibition [6] [%] | RAM network inhibition [7] [%]
CCC1CCCCN1C(=O)CSc1nc(N)c(NC(=O)c2ccco2)c(=O)[nH]1 (configuration not stated) | 12.5 | 10.7 | -2.48 | 106 | 99% | 2.09 | 2.2
CCOC(=O)CSc1ccc2nnc(-c3ccccc3)n2n1 | -8.02 | -9.2 | -0.81 | 108 | 93.5% | 1.15 | 0.11
O=C(Cc1cccs1)NCCn1ccc2ccccc21 | -14.2 | -11.5 | -1.16 | 90.3 | 87.1% | 0.32 | 9.88
CCOC(=O)C(C)Sc1nnc(Cc2cc(=O)[nH]c(=O)[nH]2)n1-c1cccc(OC)c1 (configuration not stated) | -8.94 | -10 | 0.04 | 101 | 96.9% | 0.395 | -1.47
COc1cc(NC(=O)CN2CC(c3ccccc3)CC2=O)cc(OC)c1 (configuration not stated) | -20.8 | -10.4 | 0.18 | 100 | 99.4% | 1.27 | 1.83
COc1ccc2ccccc2c1C1CC(=O)N2CN(C3CCCCC3)CSC2=C1C#N (configuration not stated) | 2.87 | 25.4 | -4.9 | 81.3 | 76.4% | 2.05 | 4.86
CCOC(=O)c1cccc(NC(=O)C2CCC(CNc3c(N4CCOCC4)c(=O)c3=O)CC2)c1 (configuration not stated) | -7.33 | -13.8 | -2.63 | 83.7 | 82.4% | 0.325 | 1.31
CC(C)C(=O)Nc1c(C(=O)c2ccc(F)cc2)oc2ccccc12 | -8.13 | -2.55 | 0.04 | 105 | 91.2% | 1.55 | 1.81
O=C(NC1CCCCCCC1)c1ccc(CNc2c(N3CCOCC3)c(=O)c2=O)cc1 | 1.56 | 8.42 | 0.25 | 100 | 95.6% | 0.71 | 0.92
CCCN1C(=O)c2cc(C(=O)NCc3cccs3)ccc2C1O (configuration not stated) | -5.98 | -16.4 | -0.99 | 107 | 96.7% | 1.94 | -0.69
COC(=O)C1CCCN1C(C(=O)NC1CCCCC1)c1ccc(Cl)cc1 (configuration not stated) | -15.1 | -2.47 | 1.72 | 82.7 | 74.9% | 0.02 | 2.27
Cn1c(C(=O)NCCCN2CCOCC2)cc2c(=O)n(C)c3ccccc3c21 | 0.23 | -0.345 | -4.09 | 100 | 91.5% | 1.67 | -0.72
CCOC(=O)C1CCN(C(=O)CS(=O)Cc2nc(-c3ccc(C)cc3)oc2C)CC1 (configuration not stated) | 1.66 | 22.5 | -3.68 | 86.3 | 84.6% | 0.32 | 7.5
O=C(O)CCc1nnc2n(Cc3ccc(F)cc3)c(=O)c3ccccc3n12 | -4.64 | 5.36 | -0.62 | 99.2 | 90.8% | 1.04 | 1.56
Cc1ccc(C(=O)N2CCN(C(=O)CN3CCOCC3)C2)cc1 | -4.56 | -13.1 | -1.25 | 95 | 97.3% | -0.175 | 0.11
CCC(C)Nc1nc2c(c(=O)n(C)c(=O)n2C)n1Cc1ccc(Cl)cc1 (configuration not stated) | -0.995 | -4.79 | -4.21 | 79 | 70.6% | -0.035 | 4.57
CCCS(=O)(=O)N1CCn2c(nc3ccccc32)C1 | 0.585 | -2.62 | -0.37 | 106 | 102% | 2.19 | 2.93
Cn1cnc2c1c(=O)n(Cc1ccccc1)c(=O)n2C | -14.8 | -14.2 | -1.66 | 106 | 97% | 3.59 | 0.42
